Source: ChEMBL document CHEMBL1149024, “Naturally occurring antiacne agents” (1994)
In brackets after ≈: the same amount, converted by molar mass. Activity calls are given as the source filed them. The rule behind the calls is not given here.

Columns and labels:
[1] = test system: Cutibacterium acnes; assay: Antimicrobial activity Propionibacterium acnes ATCC 11827 after 2 days by broth dilution method; assay type: functional
Summary of the method: (§1)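 Serial twofold dilutions in DMF; 30 µl of each added to 3 ml NYG broth (0.8% nutrient broth, 0.5% yeast extract, 0.1% glucose), then inoculated with 30 µl of a two-day-old culture. Incubated 2 days at 37°; growth read as turbidity (OD 660 nm). MIC is the lowest concentration giving complete growth inhibition, determined at least twice.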

[2] = test system: Cutibacterium acnes; assay: Antimicrobial activity Propionibacterium acnes ATCC 11827 at 1.56 ug/ml after 3 days by time-kill curve method; assay type: functional, organism-based
Summary of the method: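 P. acnes ATCC 11827, from a two-day-old culture, was inoculated into NYG broth (0.8% nutrient broth, 0.5% yeast extract, 0.1% glucose) containing the compound predissolved in DMF. Initial inoculum was 1 × 10^6 to 5 × 10^6 CFU/ml. Viable counts were taken at 8, 24 and 48 h from serial 10-fold dilutions on Actinomyces agar, incubated anaerobically at 37° for 3 days.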

[3] = test system: Cutibacterium acnes; assay: Antimicrobial activity at lag growth phase of Propionibacterium acnes ATCC 11827 assessed as log units reduction in CFU/ml at 25 ug/ml after 48 hrs by time-kill curve method; assay type: functional
Summary of the method: (§2)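 A 30 µl aliquot of two-day-old culture went into 3 ml NYG broth (initial inoculum 1 × 10^6 to 5 × 10^6 CFU/ml). Compound, dissolved in DMF, was added at set times after incubation began. Viable counts were taken 24 and 48 h after addition from serial 10-fold dilutions plated on Actinomyces agar, incubated anaerobically 3 days at 37°.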

[4] = test system: Cutibacterium acnes; assay: Antimicrobial activity at exponential growth phase of Propionibacterium acnes ATCC 11827 assessed as log units reduction in CFU/ml at 25 ug/ml after 48 hrs by time-kill curve method; assay type: functional, organism-based; summary of the method: as §2
[5] = test system: Cutibacterium acnes; assay: Antimicrobial activity at exponential growth phase of Propionibacterium acnes ATCC 11827 assessed as log units reduction in CFU/ml at 6.25 ug/ml after 48 hrs by time-kill curve method; assay type: functional, organism-based
Summary of the method: (§3)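 Growth-phase time-kill: P. acnes ATCC 11827 was grown in NYG broth from a 1 × 10^6 to 5 × 10^6 CFU/ml inoculum. The compound (DMF stock) was added after 0, 8 or 32 h of incubation. Viable counts were taken 24 and 48 h after addition by serial 10-fold dilution plating on Actinomyces agar, incubated anaerobically at 37° for 3 days. Reduction is expressed as log CFU/ml.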

[6] = test system: Cutibacterium acnes; assay: Antimicrobial activity at exponential growth phase of Propionibacterium acnes ATCC 11827 assessed as log units reduction in CFU/ml at 1.56 ug/ml after 48 hrs by time-kill curve method; assay type: functional, organism-based; summary of the method: as §3
[7] = test system: Cutibacterium acnes; assay: Antimicrobial activity Propionibacterium acnes ATCC 11827 up to 200 ug/ml after 2 days by broth dilution method; assay type: functional, organism-based; summary of the method: as §1
[8] = test system: Cutibacterium acnes; assay: Antimicrobial activity Propionibacterium acnes ATCC 11827 after 2 days by twofold dilution method in presence of 1000 units of lipase; assay type: functional; conditions: ATCC 11827, 48 h
[9] = Cutibacterium acnes, ATCC 11827, 48 h
[10] = Cutibacterium acnes, ATCC 11827, 48 h, read-out: MIC

| Structure (SMILES) | MIC [1, 10] [µg/mL] | further results |
| --- | --- | --- |
| CCCCCCCCCCCCCCCO | 0.78 (≈ 3.41 µM) | MBC [1, 9]: 1.56 µg/mL (≈ 6.83 µM); Activity [2]: Active; Activity [3]: >2; Activity [4]: Active; Activity [5]: inactive; Activity [6]: inactive |
| CCCCCCCCCCCCCCCCCO | > 800 | – |
| CCCCCCCCc1cccc(O)c1C(=O)O | 3.13 (≈ 12.5 µM) | – |
| CCCCCCCCCCc1cccc(O)c1C(=O)O | 1.56 (≈ 5.6 µM) | – |
| CCCCCCCCCCC(C)O (centres undefined) | 12.5 (≈ 67.1 µM) | – |
| CCCCCCCCCCCCCCC(C)O (centres undefined) | 0.78 (≈ 3.22 µM) | – |
| CCCCCCCCCCCCC(C)O (centres undefined) | 3.13 (≈ 14.6 µM) | – |
| CCC/C=C\C/C=C\CCCCCCCc1cccc(O)c1C(=O)O | 0.78 (≈ 2.26 µM) | – |
| CCCCCCCCCCCCc1cccc(O)c1C(=O)O | 0.39 (≈ 1.27 µM) | – |
| CCCCCCCCCCCCCCCCCCCCc1cccc(O)c1C(=O)O | > 800 | – |
| CCCCCCC(O)CC (centres undefined) | 200 (≈ 1390 µM) | – |
| CCCCCc1cccc(O)c1C(=O)O | 100 (≈ 480 µM) | – |
| Cc1cccc(O)c1C(=O)O | 200 (≈ 1310 µM) | – |
| CCCCCCC(C)O (centres undefined) | 800 (≈ 6140 µM) | – |
| CCCCCCCCCCCCCCCCC(C)O (centres undefined) | > 800 | – |
| C=C1[C@H]2CC[C@H](C2)C1(C)C | 25 (≈ 184 µM) | – |
| CCCCCCCCCCCCCCCCCCCCO [1-EICOSANOL] | > 800 | – |
| CCCCCCCO [1-HEPTANOL] | 400 (≈ 3440 µM) | MBC [1, 9]: 800 µg/mL (≈ 6880 µM) |
| CCCCCCO [1-HEXANOL] | > 800 | – |
| CCCCCC(C)O (centres undefined) [2-HEPTANOL] | 800 (≈ 6880 µM) | – |
| CCCCC(C)O (centres undefined) [2-HEXANOL] | 800 (≈ 7830 µM) | – |
| CCCCCCCC(C)O (centres undefined) [2-NONANOL] | 400 (≈ 2770 µM) | – |
| CCCCC(O)CC (centres undefined) [3-HEPTANOL] | 800 (≈ 6880 µM) | – |
| CCCCCC(O)CC (centres undefined) [3-OCTANOL] | 400 (≈ 3070 µM) | – |
| CC1=C[C@@H]2C(=C(C)CC[C@H]2C(C)C)CC1 [(+)-DELTA-CADINENE] | 3.13 (≈ 15.3 µM) | – |
| C=C1[C@@H]2CC[C@@H](C2)C1(C)C [(-)-CAMPHENE] | 25 (≈ 184 µM) | – |

| Structure (SMILES) | MIC [1, 10] [µg/mL] | further results |
| --- | --- | --- |
| CC(C)C1=CC2=CC[C@@H]3[C@](C)(CCC[C@@]3(C)C(=O)O)[C@H]2CC1 [ABIETIC ACID] | 25 (≈ 82.7 µM) | – |
| C/C1=C\CC/C(C)=C/CC(C)(C)/C=C/C1 [ALPHA-HUMULONE] | 3.13 (≈ 15.3 µM) | – |
| CC1=CCC2CC1C2(C)C (stereo not drawn) [ALPHA-PINENE] | 25 (≈ 184 µM) | – |
| CC1=CC[C@@H](C(C)(C)O)CC1 [ALPHA-TERPINEOL] | 100 (≈ 648 µM) | – |
| C=CC/C=C\C/C=C\CCCCCCCc1cccc(O)c1C(=O)O [ANACARDIC ACID] | 0.78 (≈ 2.28 µM) | – |
| CCCCCCCCCCCCCCCc1cccc(O)c1C(=O)O [ANACARDIC ACID] | 0.78 (≈ 2.24 µM) | MIC [1]: 0.78 µg/mL (≈ 2.24 µM) |
| C/C=C/c1ccc(OC)cc1 [ANETHOLE] | 100 (≈ 675 µM) | – |
| C=C1CC/C=C(\C)CC[C@@H]2[C@@H]1CC2(C)C [BETA-CARYOPHYLLENE] | 6.25 (≈ 30.6 µM) | – |
| C=C1CCC2CC1C2(C)C (stereo not drawn) [BETA-PINENE] | 100 (≈ 734 µM) | – |
| CC[C@H](CC[C@@H](C)[C@H]1CC[C@H]2[C@@H]3CC=C4C[C@@H](O)CC[C@]4(C)[C@H]3CC[C@]12C)C(C)C [BETA-SITOSTEROL] | > 800 | – |
| CC1(C)C2CCC1(C)C(O)C2 (centres undefined) [BORNEOL] | 200 (≈ 1300 µM) | – |
| Cn1c(=O)c2c(ncn2C)n(C)c1=O [CAFFEINE] | > 400 | – |
| CC12CCC(CC1=O)C2(C)C (centres undefined) [CAMPHOR] | 200 (≈ 1310 µM) | – |
| CC1=CCC2C(C1)C2(C)C (centres undefined) [CARENE] | 50 (≈ 367 µM) | – |
| CCCCCCCCCCCCCCCCCCO [CETOSTEARYL ALCOHOL] | > 800 | – |
| CCCCCCCCCCCCCCCCO [CETYL ALCOHOL] | 0.78 (≈ 3.22 µM) | MBC [1, 9]: 1.56 µg/mL (≈ 6.43 µM) |
| CC(C)CCC[C@@H](C)[C@H]1CC[C@H]2[C@@H]3CC=C4C[C@@H](O)CC[C@]4(C)[C@H]3CC[C@]12C [CHOLESTEROL] | > 800 | – |
| CC(C)=CCC/C(C)=C/[C@H](O)C/C(C)=C/CC/C(C)=C/CO [CRINITOL] | 25 (≈ 81.6 µM) | – |
| C=C(C)[C@H]1CC=C(C)CC1 [D-LIMONENE] | 50 (≈ 367 µM) | – |
| CCCCCCCCC(C)O (centres undefined) [DECAN-2-OL] | 100 (≈ 632 µM) | – |
| CCCCCCCCCCO [DECANOL] | 25 (≈ 158 µM) | MBC [1, 9]: 50 µg/mL (≈ 316 µM) |
| CCCCCCCCCCCC(=O)O [DODECANOATE] | 50 (≈ 250 µM) | – |
| CCCCCCCCCCCCO [DODECANOL] | 3.13 (≈ 16.8 µM) | MBC [1, 9]: 6.25 µg/mL (≈ 33.5 µM) |
| C=CCc1ccc(O)c(OC)c1 [EUGENOL] | 50 (≈ 304 µM) | – |
| CC(C)=CCC/C(C)=C/CC/C(C)=C/CO [FARNESOL] | 6.25 (≈ 28.1 µM) | – |
| CC(C)=CCC/C(C)=C/CO [GERANIOL] | 400 (≈ 2590 µM) | – |

| Structure (SMILES) | MIC [1, 10] [µg/mL] | further results |
| --- | --- | --- |
| CCCCCC/C=C\CCCCCCCc1cccc(O)c1C(=O)O [GINGKOLIC ACID] | 0.78 (≈ 2.25 µM) | – |
| CCCC(O)CC (centres undefined) [HEXAN-3-OL] | > 800 | – |
| CC(C)c1cccc(=O)c(O)c1 [HINOKITIOL] | 12.5 (≈ 76.1 µM) | – |
| c1ccc2[nH]ccc2c1 [INDOLE] | 200 (≈ 1710 µM) | – |
| C/C=C/c1ccc2c(c1)OCO2 [ISOSAFROLE] | 200 (≈ 1230 µM) | – |
| C=CC(C)(O)CCC=C(C)C (centres undefined) [LINALOOL] | 200 (≈ 1300 µM) | – |
| C=C1[C@H]2CC[C@@H]3[C@H]2C(C)(C)CCC[C@]13C [LONGIFORENE] | 6.25 (≈ 30.6 µM) | – |
| CC1CCC(C(C)C)C(O)C1 (centres undefined) [MENTHOL] | 400 (≈ 2560 µM) | – |
| C=CCc1ccc(OC)c(OC)c1 [METHYLEUGENOL] | 200 (≈ 1120 µM) | – |
| CCCCCCCCCCCCCCO [MYRISTYL ALCOHOL] | 1.56 (≈ 7.28 µM) | MBC [1, 9]: 1.56 µg/mL (≈ 7.28 µM) |
| CC(C)c1oc(=O)cc2c1[C@@H](O)[C@H]1OC(=O)[C@@]3(C)[C@@H](O)[C@H]4O[C@H]4[C@@]2(C)[C@@H]13 [NAGILACTONE C] | > 800 | – |
| CC(C)[C@H]1OC(=O)C=C2C13O[C@@H]3[C@H]1OC(=O)[C@@]3(C)[C@@H](O)CC[C@@]2(C)[C@@H]13 (some centres undefined) [NAGILACTONE E] | > 800 | – |
| C=CC(C)(O)CC/C=C(\C)CCC=C(C)C (centres undefined) [NEROLIDOL] | 25 (≈ 112 µM) | – |
| CCCCCCCCCO [NONANOL] | 100 (≈ 693 µM) | MBC [1, 9]: 200 µg/mL (≈ 1390 µM) |
| CCCCCCCCO [OCTANOL] | 200 (≈ 1540 µM) | – |
| CCCCCCCCCCCCCCCOC(=O)CCCCCCCCCCC [PENTADECANYLDODECANOATE] | – | Activity [7]: inactive; MIC [8]: 1.56 µg/mL |
| CC1(C)CCC[C@]2(C)[C@@H](C=O)C(C=O)=CC[C@@H]12 [POLYGODIAL] | 25 (≈ 107 µM) | – |
| C=CCc1ccc2c(c1)OCO2 [SAFROLE] | 50 (≈ 308 µM) | – |
| O=C(O)c1ccccc1O [SALICYLIC ACID] | 400 (≈ 2900 µM) | – |
| CC1=CCC(O)(C(C)C)CC1 (centres undefined) [TERPINEOL] | 800 (≈ 5190 µM) | – |
| CC1=CCC(=C(C)C)CC1 [TERPINOLENE] | 50 (≈ 367 µM) | – |
| Cc1ccc(C(C)C)c(O)c1 [THYMOL] | 200 (≈ 1330 µM) | – |
| CC(C)c1c(O)ccc2c1CC[C@H]1C(C)(C)CCC[C@]21C [TOTAROL] | 0.39 (≈ 1.36 µM) | – |
| C/C=C/c1cc(OC)c(OC)cc1OC [TRANS-ASARONE] | 100 (≈ 480 µM) | – |
| CCCCCCCCCCCCCO [TRIDECAN-1-OL] | 1.56 (≈ 7.79 µM) | MBC [1, 9]: 3.13 µg/mL (≈ 15.6 µM) |
| CCCCCCCCCCCO [UNDECANOL] | 12.5 (≈ 72.5 µM) | MBC [1, 9]: 25 µg/mL (≈ 145 µM) |
